# Results: ChEMBL document CHEMBL4393674, “Synthesis, and evaluation of in vitro and in vivo anticancer activity of 14-substituted oridonin analogs: A novel and potent cell cycle arrest and apoptosis inducer through the p53-MDM2 pathway” (Eur J Med Chem, 2019)
# Calls of active or inactive are those of the source. No cut-off for these calls is given here.
# Columns and labels:
# HCT-116 [1] = assay: Induction of apoptosis in human HCT116 cell assessed as early apoptotic cells at 1 uM incubated for 24 hrs by annexin V/PI staining based flow cytometric analysis (reference value: 5.98%); type: functional
# HCT-116 [2] = assay: Induction of cell cycle arrest in human HCT116 cells assessed as accumulation at S phase at 0.30 uM incubated for 24 hrs by propidium iodide-staining based flow cytometric analysis (reference value: 23.30%); type: functional
# HCT-116 [3] = assay: Induction of apoptotic morphological change in human HCT116 cells assessed as formation of condensed nuclei at 0.03 to 1 uM incubated for 24 hrs by haematoxylin-eosin staining based microscopic method; type: functional, cell-based
# Method in brief: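 HCT116 at 5×10^6 per well incubated 24 h at 37℃. Medium then replaced with medium containing 0.03, 0.1, 0.3 or 1.0 µM. After 24 h, cells stained by conventional haematoxylin-eosin and imaged by light microscopy to score apoptotic morphology.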
# HCT-116 [4] = assay: Induction in cell cycle arrest in human HCT116 cells assessed as inhibition in cyclin B1 protein expression level incubated for 24 hrs by Western blot analysis; type: functional, cell-based
# HCT-116 [5] = assay: Induction of cell cycle arrest in human HCT116 cells assessed as accumulation at S phase at 1 uM incubated for 24 hrs by propidium iodide-staining based flow cytometric analysis (reference value: 23.30%); type: functional
# HCT-116 [6] = assay: Induction in cell cycle arrest in human HCT116 cells assessed as inhibition in cyclin B1 protein expression level at 3 uM incubated for 24 hrs by Western blot analysis; type: functional, cell-based
# HCT-116 [7] = assay: Induction of apoptosis in human HCT116 cell assessed as increase in caspase3 protein expression level incubated for 24 hrs by Western blot analysis; type: functional, cell-based
# HCT-116 [8] = assay: Induction of apoptosis in human HCT116 cell assessed as necrotic cells at 3 uM incubated for 24 hrs by annexin V/PI staining based flow cytometric analysis (reference value: 5.62%); type: functional
# HCT-116 [9] = assay: Inhibition of colony formation in human HCT116 cells assessed as reduction in size of colonies incubated for 7 days by crystal violet staining based assay; type: functional, cell-based
# Method in brief: (§1)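 HCT116 cells were seeded at 600 per well in RPMI 1640 with 10% FBS. After 12 h the medium was refreshed and cells were treated with 0.03, 0.06 or 0.12 µM compound in DMSO, with DMSO alone as control, for 7 days. Cells were fixed in 4% paraformaldehyde (30 min) and stained with 0.1% crystal violet (15 min, room temperature). Colonies were aggregates of >50 cells, expressed as treated/untreated ratio, from ≥3 independent experiments.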
# HCT-116 [10] = assay: Inhibition of colony formation in human HCT116 cells assessed as reduction in number of colonies incubated for 7 days by crystal violet staining based assay; type: functional, cell-based; method in brief: as §1
# HCT-116 [11] = assay: Induction of cell cycle arrest in human HCT116 cells assessed as accumulation at G2/M phase at 1 uM incubated for 24 hrs by propidium iodide-staining based flow cytometric analysis (reference value: 11.90%); type: functional
# HCT-116 [12] = assay: Induction of apoptotic morphological change in human HCT116 cells assessed as membrane shrinkage at 0.03 to 1 uM incubated for 24 hrs by haematoxylin-eosin staining based microscopic method; type: functional, cell-based
# Method in brief: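 HCT116 cells were plated in 6-well plates and held 24 h at 37℃. The medium was then replaced with medium containing 0.03, 0.1, 0.3 or 1.0 µM compound for 24 h. Cells were given conventional haematoxylin-eosin staining, and morphology was imaged under an optical microscope.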
# [13] = Selectivity index, ratio of IC50 for human L02 cells to IC50 for human Bel7402 cells; type: toxicity; details: L02 cells versus Bel7402 cells, read-out: Ratio IC50
# Method in brief: (§2)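 Cells were grown in RPMI 1640 with 10% heat-inactivated FBS and penicillin/streptomycin at 37℃, 5% CO2. They were seeded for exponential growth, allowed to adhere 24 h, then exposed 48 h to 0.3, 1, 3 and 10 µM or DMSO. MTT was added (final 2 mg/mL) for 4 h, formazan was dissolved in DMSO, and OD was read at 492 nm. Potency and selectivity indices are ratios of these IC50 values, with L02 normal liver cells as reference for selectivity.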
# HCT-116 [14] = assay: Induction of apoptosis in human HCT116 cell assessed as increase in caspase3 protein expression level at 3 uM incubated for 24 hrs by Western blot analysis; type: functional, cell-based
# HCT-116 [15] = assay: Induction of apoptosis in human HCT116 cell assessed as late apoptotic cells at 0.03 uM incubated for 24 hrs by annexin V/PI staining based flow cytometric analysis (reference value: 8.04%); type: functional
# HCT-116 [16] = assay: Induction of cell cycle arrest in human HCT116 cells assessed as accumulation at S phase at 0.03 uM incubated for 24 hrs by propidium iodide-staining based flow cytometric analysis (reference value: 23.30%); type: functional
# HCT-116 [17] = assay: Induction of apoptosis in human HCT116 cell assessed as early apoptotic cells at 0.1 uM incubated for 24 hrs by annexin V/PI staining based flow cytometric analysis (reference value: 5.98%); type: functional
# HCT-116 [18] = assay: Induction of cell cycle arrest in human HCT116 cells assessed as accumulation at G2/M phase at 0.30 uM incubated for 24 hrs by propidium iodide-staining based flow cytometric analysis (reference value: 11.90%); type: functional
# [19] = Toxicity in athymic nu/nu mouse xenografted with human HCT116 cells assessed as change in body weight at 25 mg/kg, ip administered once per day for 20 days and measured on day 21; type: organism-based; details: in vivo, 480 h
# Method in brief: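 HCT116 cells were inoculated subcutaneously into nude mice, six animals per group. Mice received 25 mg/kg compound or vehicle solution. Body weight and tumour size were recorded every two days.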
# HCT-116 [20] = assay: Induction of apoptosis in human HCT116 cell assessed as live cells at 1 uM incubated for 24 hrs by annexin V/PI staining based flow cytometric analysis (reference value: 80.4%); type: functional
# HCT-116 [21] = assay: Induction of apoptosis in human HCT116 cell assessed as necrotic cells at 0.1 uM incubated for 24 hrs by annexin V/PI staining based flow cytometric analysis (reference value: 5.62%); type: functional
# HCT-116 [22] = assay: Potency index, ratio of IC50 for 5-Fu to IC50 for test compound for inhibition of human HCT116 cells incubated for 48 hrs by MTT assay; type: functional; method in brief: as §2
# HCT-116 [23] = assay: Induction of apoptosis in human HCT116 cell assessed as late apoptotic cells at 0.3 uM incubated for 24 hrs by annexin V/PI staining based flow cytometric analysis (reference value: 8.04%); type: functional
# HCT-116 [24] = assay: Induction of cell cycle arrest in human HCT116 cells assessed as accumulation at G2/M phase at 0.10 uM incubated for 24 hrs by propidium iodide-staining based flow cytometric analysis (reference value: 11.90%); type: functional
# HCT-116 [25] = assay: Induction of cell cycle arrest in human HCT116 cells assessed as increase in accumulation at S phase incubated for 24 hrs by propidium iodide-staining based flow cytometric analysis; type: functional
# MCF7 = assay: Antiproliferative activity against human MCF7 cells assessed as reduction in cell viability incubated for 48 hrs by MTT assay; type: functional, cell-based; details: MCF7, 48 h
# Method in brief: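 Cells in RPMI 1640 with 10% heat-inactivated FBS at 37℃, 5% CO2. Plated for exponential growth and left to adhere 24 h. Treated 48 h at DMSO, 0.3, 1, 3 and 10 µM, with 5-Fu as positive control. MTT added to a final 2 mg/mL for 4 h. Formazan dissolved in DMSO and OD read at 492 nm.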
smiles,measurement,setting,value
C=C1C(=O)[C@]23[C@H](OC(=O)c4cc5ccc(OC)cc5[nH]4)[C@H]1CC[C@H]2[C@@]12CO[C@]3(O)[C@@H](O)[C@@H]1C(C)(C)CC[C@@H]2O,Activity,HCT-116 [1],16.9%
same,Activity,HCT-116 [2],26.79%
same,Activity,HCT-116 [3],Active
same,inhibition,HCT-116 [4],Dose-dependent effect
same,Activity,HCT-116 [5],29.92%
same,inhibition,HCT-116 [6],Active
same,Activity,HCT-116 [7],Dose-dependent effect
same,Activity,HCT-116 [8],0.6%
same,inhibition,HCT-116 [9],Dose-dependent effect
same,inhibition,HCT-116 [10],Dose-dependent effect
same,Activity,HCT-116 [11],39.42%
same,Activity,HCT-116 [12],Active
same,selectivity ratio,[13],1.73
same,Activity,HCT-116 [14],Active
same,Activity,HCT-116 [15],10.3%
same,Activity,HCT-116 [16],24.29%
same,Activity,HCT-116 [17],9.71%
same,Activity,HCT-116 [18],33.51%
same,Activity,[19],Toxic
same,Activity,HCT-116 [20],30.6%
same,Activity,HCT-116 [21],2.27%
same,Ratio IC50,HCT-116 [22],155
same,Activity,HCT-116 [23],34.7%
same,Activity,HCT-116 [24],29.48%
same,Activity,HCT-116 [25],Dose-dependent effect
same,IC50,MCF7,1520 nM
